In data set [1] the test system is KB (epidermoid carcinoma of the nasopharynx) cells. Description: SRB cytotoxicity assay, KB. It counts as cell-based, human. The settings on record: read-out: IC50, in vitro cytotoxicity, KB. An outline of the steps:
(§1)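 Cells exposed to test compound or DMSO vehicle for the stated periods, then fixed with 10% TCA. Staining used 0.4% (w/v) sulforhodamine B in 1% acetic acid, with unbound dye washed out in 1% acetic acid. Bound dye was dissolved in 10 mM Trizma base and absorbance read at 515 nm. IC50 taken from the resulting absorbance data.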
In general terms: In SRB staining, fixed cells bind dye roughly in proportion to their protein.

Data set [2] has as its system DU145 (prostate cancer) cells. Description: SRB cytotoxicity assay, DU145. It counts as cell-based, human. The settings on record: read-out: IC50, in vitro cytotoxicity, DU145. An outline of the steps: as §1
Data set [3] concerns HCT-116 (colon cancer) cells. Nature of the data set: MTT cytotoxicity assay, HCT-116. It counts as cell-based, human. The settings on record: read-out: IC50, in vitro cytotoxicity, HCT-116, HCT-116 cells.
Data set [4] has as its system HL-60 (leukemia) cells. Description: MTT cytotoxicity assay, HL-60. It counts as cell-based, human. To be noted: read-out: IC50, in vitro cytotoxicity, HL-60, HL-60 cells.
The test system of data set [5] is Hep 3B (hepatoma) cells. Nature of the data set: MTT cytotoxicity assay, Hep 3B. It is filed as cell-based, human. To be noted: read-out: IC50, in vitro cytotoxicity, Hep 3B, Hep 3B cells. A general note: Tetrazolium dyes change colour on reduction, which living cells bring about.
In data set [6] the test system is A549 (non-small cell lung carcinoma) cells. Description: SRB cytotoxicity assay, A549. It is filed as cell-based, human. The settings on record: read-out: IC50, in vitro cytotoxicity, A549. The method, boiled down: as §1
The subject of data set [7] is KB-VIN (p-glycoprotein-expressing epidermoid carcinoma of the nasopharynx) cells. Nature of the data set: SRB cytotoxicity assay, KB-VIN. It is filed as cell-based, human. To be noted: read-out: IC50, in vitro cytotoxicity, Kb-VIN, KB-VIN cells (vincristine-resistant). The method, boiled down: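 For A549, KB, KB-VIN and DU145, an SRB assay was used. Cells were exposed to the test compound or DMSO, fixed with 10% TCA and stained with 0.4% (w/v) SRB in 1% acetic acid. Unbound dye was washed out with 1% acetic acid, bound dye solubilized in 10 mM Trizma base, and absorbance read at 515 nm.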

Data set [8] deals with HL-60, HCT-116, H226, A549, Hep G2 and A498 cancer cell lines. Nature of the data set: Cytotoxicity of deacetylated amides 46-53. It is filed as cell-based. The settings on record: read-out: IC50 values, cytotoxicity.
Data set [9] deals with 60 human tumor cell lines. Description: NCI screening against 60 human tumor cell lines. It counts as cell-based.
The test system of data set [10] is tubulin. Nature of the data set: Inhibition of [3H]colchicine binding to tubulin. The settings on record: 1 µM tubulin, 5 µM [3H]colchicine, 10 min at 37 °C; for Inhibition of Colchicine Binding % inhibition at tested concentration, 1 µM: 1 µM inhibitor; for Inhibition of Colchicine Binding % inhibition at tested concentration, 5 µM: 5 µM inhibitor.
The subject of data set [11] is OVCAR-3 xenograft. The settings on record: ip, once weekly for 3 courses, cited from earlier work.
The conditions of data set [12]: ip, once weekly for 3 courses; prior in vivo study; cited from earlier work.
For data set [13] the following is noted: mice model, unpublished data.
The test system of data set [14] is seven human cancer cell lines (HL-60, HCT-116, A549, Hep 3B, KB, KB-VIN, DU145). Nature of the data set: In vitro cytotoxicity, all seven cancer cell lines together. It is filed as cell-based. The settings on record: read-out: IC50 values, range over all seven cancer cell lines.

Where two headings read alike, the source gives them in different places. A value given as a limit tells only on which side of the number the result lay.

Broadly, the IC50 is the concentration that inhibits the measured activity by half. For the molecule “2-(3-Quinolinyl)-6,7-methylenedioxyquinolin-4-one [Compound 42]”, the IC50 in data set [1], in data set [2], in data set [3], in [4], in data set [5] and in [6] was more than 100 nM in each case. Moreover, in data set [7], the IC50 was more than 100 nM.

Regarding `O=C(Nc1ccc2c(c1)OCO2)c1csc2ccccc12` [Compound 46, N-(1,3-Benzodioxol-5-yl)-1-benzothiophene-3-carboxamide], the IC50 in data set [8] was more than 10000 nM.

Consider “2-(3-Benzo[b]furyl)-6,7-methylenedioxyquinolin-4-one [Compound 37]”, for which the IC50 in data set [1] came to 1050 nM; in [2] it was 1870 nM; in data set [3], 50 nM; in [4] it was 30 nM; in data set [5], 90 nM; in [6], 2980 nM. Moreover, the IC50 in data set [7] is 590 nM. In addition, in data set [9] (HCC-2998, KM-12, SF-539, SNB-75, SK-MEL-5, IGROV1, OVCAR-3), the “Growth inhibition, NCI preliminary screening” value is on record as “significantly inhibited the growth”. The “Cytotoxicity against leukemia cell lines, NCI preliminary screening” value in data set [9] (many leukemia cell lines (Figure 5)) was “potent selective cytotoxicity”. The “Inhibition of Colchicine Binding % inhibition at tested concentration, 1 µM” value in data set [10] came out at 39%. In [10], the “Inhibition of Colchicine Binding % inhibition at tested concentration, 5 µM” value was determined as 51%.

In the case of `COc1cccc(-c2cc(O)c3cc(N4CCCC4)ccc3n2)c1` [B, 2-(3-methoxyphenyl)-6-pyrrolinylquinolin-4-one], the “Antitumor activity against the OVCAR-3 xenograft model” value in [11] (at MTD 25 mg/kg, prior in vivo study) is recorded as “moderate antitumor activity”. The “Maximum tolerated dose (MTD)” value in [12] is on record as 25 mg/kg.

“2-(2-Naphthalenyl)-6,7-methylenedioxyquinolin-4-one [Compound 40]”: the IC50 in [1] was more than 1000 nM; in [2], more than 1000 nM; in data set [3] it was more than 1000 nM; in [4], 500 nM; in [5], more than 1000 nM; in data set [6], more than 1000 nM. The half-inhibitory concentration (IC50) in data set [7] is more than 1000 nM.

As for “2-(2-fluorophenyl)-6,7-methylenedioxyquinolin-4-one [CHM-1]”, the figures for the “Extension of life span of tumor-bearing mice” value in data set [11] (79 mg/kg), in data set [11] (134 mg/kg) and in data set [11] (200 mg/kg) were 79%, 133% and 124%, respectively. Besides, in data set [12], the “Maximum tolerated dose (MTD)” value is more than 200 mg/kg.

Take “2-(2-Quinolinyl)-6,7-methylenedioxyquinolin-4-one [Compound 43]”: the IC50 in data set [1], in [2], in [3], in data set [4], in data set [5] and in data set [6] was more than 5000 nM each time. In addition, the IC50 in data set [7] was more than 5000 nM.

Turning to `O=C(Nc1ccc2c(c1)OCO2)c1ccnc2ccccc12` [Compound 51, N-(1,3-Benzodioxol-5-yl)quinoline-4-carboxamide], the IC50 in data set [8] was more than 10000 nM.

On to `O=C(Nc1ccc2c(c1)OCO2)c1ccc2ccccc2c1` [Compound 50, N-(1,3-Benzodioxol-5-yl)naphthalene-2-carboxamide], for which, in data set [8], the IC50 was more than 10000 nM.

For the molecule “2-(2-Benzo[b]thienyl)-6,7-methylenedioxyquinolin-4-one [Compound 36]”, the IC50 in data set [1], in data set [2], in data set [3], in data set [4], in [5] and in [6] was more than 1000 nM throughout. In data set [7], the IC50 was more than 1000 nM.

With “2-(5-Quinolinyl)-6,7-methylenedioxyquinolin-4-one [Compound 44]”, the IC50 in data set [1], in data set [2], in data set [3], in data set [4], in data set [5] and in data set [6] was more than 10000 nM in each case. In addition, in [7], the IC50 is more than 10000 nM.

On to “2-(2-Benzo[b]furyl)-6,7-methylenedioxyquinolin-4-one [Compound 38]”, for which the IC50 in data set [1], in data set [2], in data set [3], in data set [4], in [5] and in [6] was more than 1000 nM in each case. Moreover, in [7], the IC50 is more than 1000 nM.

Turning to `O=C(Nc1ccc2c(c1)OCO2)c1cccc2ncccc12` [Compound 53, N-(1,3-Benzodioxol-5-yl)quinoline-5-carboxamide], in [8], the IC50 is more than 10000 nM.

“2-(1-Anthracenyl)-6,7-methylenedioxyquinolin-4-one [Compound 45]”: the IC50 in [3] is 1600 nM; in data set [4] it was 530 nM; in [5], 2200 nM.

Regarding “2-(4-Quinolinyl)-6,7-methylenedioxyquinolin-4-one [Compound 41]”, the IC50 in data set [1], in data set [2], in data set [3], in data set [4], in data set [5] and in data set [6] was more than 5000 nM throughout. In [7], the IC50 was more than 5000 nM.

Regarding `O=P([O-])(O)Oc1cc(-c2ccccc2F)nc2cc3c(cc12)OCO3.[Na+]` [CHM-1-P-Na], the “Metabolism of the 6,7-methylenedioxy moiety” value in data set [13] is on record as “metabolized to an ortho-quinone”.

As for “2-(3-Benzo[b]thienyl)-6,7-methylenedioxyquinolin-4-one [Compound 1]”, the IC50 was more than 250 nM in data set [1]; more than 250 nM in data set [2]; 140 nM in data set [3]; 170 nM in [4]; 60 nM in data set [5]; more than 250 nM in [6]. Besides, the IC50 in data set [7] is more than 250 nM. In data set [10], the “Inhibition of Colchicine Binding % inhibition at tested concentration, 1 µM” value was determined as 25%. Moreover, the “Inhibition of Colchicine Binding % inhibition at tested concentration, 5 µM” value in [10] amounted to 61%.

Turning to “2-(1-Naphthalenyl)-6,7-methylenedioxyquinolin-4-one [Compound 39]”, the IC50 in data set [1] was 130 nM; in data set [14], 70 to 190 nM; in [2] it was 130 nM; in data set [3], 70 nM; in data set [4], 70 nM; in data set [5], 70 nM. Besides, the IC50 in data set [6] came to 130 nM; in [7], 190 nM. For the same molecule, the “Inhibition of Colchicine Binding % inhibition at tested concentration, 1 µM” value in data set [10] came out at 33%. Further, the “Inhibition of Colchicine Binding % inhibition at tested concentration, 5 µM” value in data set [10] came out at 67%.

The values are drawn from PMC2761767 (Journal of medicinal chemistry, 2009).
